SENP1 inh = inhibitors of human SENP1 SUMO protease catalytic domain; Q9P0U3; recombinant SENP1 catalytic domain, CyPet-SUMO1-YPet FRET cleavage; inhibition, % at 10 µM; hit rate 0.21% among 360,000;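 active = inhibition at least 30% at 10 µM, raw YFP signal under a set limit, fluorescence ratio 0.5 to 1.5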;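 also: 0% = enzyme with DMSO and 100% = no enzyme wells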
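Material – human SENP1 catalytic domain · Input – SENP1 enzyme, 20 pM final · Compound dosing – single concentration of 10 µM compound, 0.5% DMSO final · Timing – enzyme reaction for 50 min at room temperature, dark · Measured by – FRET fluorescence in CFP and YFP emission channels · Control set – no-enzyme wells low, DMSO-plus-enzyme wells high control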
SENP8 block-1 = inhibitors of human SENP8 protease. inhibition, % at 10 µM. hit rate 1.2% among 330,000. Q96LD8. purified SENP8, Z-RLRGG-aminoluciferin cleavage, luminescence; in the data active = inhibition above about 50%
SENP8 block-2 = blocks human SENP8 cleavage of Nedd8 substrate | AID 602440 | inhibition, % at 20 µM | recombinant SENP8, Nedd8 substrate fluorescence | hit rate 0.64% among 360,000; in the data active = inhibition mostly above about 40%, no sharp cut-off; inactive = mostly below about 27%
SENP7 inh = SENP7 protease inhibition. recombinant SENP7, Z-RLRGG-aminoluciferin luminescence, 40 min. inhibition, % at 5 µM. hit rate 1.5% among 330,000;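 active = inhibition above about 50% at the single test dose, limit read from the data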;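 also: plate controls were DMSO with enzyme for no effect and no enzyme buffer wells for full effect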
SENP6 block = inhibitors of human SENP6 protease; hit rate 1.8% among 330,000; Recombinant SENP6 catalytic domain, aminoluciferin luminescence; inhibition, % at 10 µM; AID 2599;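 active = inhibition above about 50% at the single tested dose, limit read from the data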;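 also: plate controls were DMSO wells with enzyme for no effect and DMSO wells lacking enzyme for full effect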
Target sequence (Q9GZR1 628-1112 limits assumed): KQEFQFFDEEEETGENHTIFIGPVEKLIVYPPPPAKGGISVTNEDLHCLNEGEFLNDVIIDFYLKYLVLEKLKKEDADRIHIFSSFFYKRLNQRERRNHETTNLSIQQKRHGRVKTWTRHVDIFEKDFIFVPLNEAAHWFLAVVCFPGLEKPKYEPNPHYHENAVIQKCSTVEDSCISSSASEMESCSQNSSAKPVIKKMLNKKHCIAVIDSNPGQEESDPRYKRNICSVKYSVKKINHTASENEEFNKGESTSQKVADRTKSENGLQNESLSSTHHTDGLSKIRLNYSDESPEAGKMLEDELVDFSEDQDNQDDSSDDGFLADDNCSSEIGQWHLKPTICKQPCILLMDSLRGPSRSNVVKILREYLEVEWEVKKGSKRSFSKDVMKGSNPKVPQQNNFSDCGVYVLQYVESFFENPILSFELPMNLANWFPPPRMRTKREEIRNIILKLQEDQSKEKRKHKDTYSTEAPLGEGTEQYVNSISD
Platelet DG rel = modulates dense granule release in human platelets; human platelet-rich plasma, SFLLRN dense granule ATP release, luminescence; AID 1663; inhibition, %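 (compounds screened at 7.5 µM in platelet-rich plasma)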; hit rate 0.22% among 300,000;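 active = mean replicate score, as percent of positive control, at or above 50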
SENP8 conf = human SENP8 inhibition, confirmed | shares compounds with SENP7 inh | Recombinant SENP8, Z-RLRGG-aminoluciferin luminescence, 60 min | inhibition, % at 12.5 µM | hit rate 40% among 6,200 | AID 488912;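 active = mean inhibition across replicates above about 50%, limit read from the data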
SENP6 confirm = confirmation of human SENP6 protease inhibitors | recombinant SENP6, Z-RLRGG-aminoluciferin luminescence | hit rate 58% among 6,200 | shares compounds with SENP7 inh | inhibition, % at 12.5 µM | AID 488915
SENP7 conf = confirmation of human SENP7 protease inhibitors. shares compounds with SENP7 inh. recombinant SENP7, Z-RLRGG-aminoluciferin luminescence, 40 min. inhibition, % at 12.5 µM. hit rate 69% among 6,200. AID 488917
Casp3 select = selectivity test for SENP inhibitors: human caspase-3 inhibition; inhibition, % at 12.5 µM; shares compounds with SENP7 inh; hit rate 60% among 6,200; purified caspase-3, Z-DEVD-aminoluciferin luminescence, 60 min; AID 488918;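 active = mean inhibition above about 50%, limit read from the data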;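 also: plate controls were enzyme with DMSO for no effect and wells without caspase-3 for full effect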
Target sequence (P42574 28-227 limits assumed): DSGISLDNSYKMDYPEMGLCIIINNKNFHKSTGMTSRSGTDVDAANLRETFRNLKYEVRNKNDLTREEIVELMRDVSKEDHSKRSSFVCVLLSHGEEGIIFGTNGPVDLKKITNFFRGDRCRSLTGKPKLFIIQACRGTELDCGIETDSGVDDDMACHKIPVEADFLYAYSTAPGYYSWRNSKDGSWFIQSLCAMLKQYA
SENP luc ctr = counter-screen for SENP inhibitors: luminescence interference; shares compounds with SENP7 inh; AID 488919; inhibition, % at 12.5 µM; Pre-incubated SENP8/Z-RLRGG-aminoluciferin, luciferase luminescence interference; hit rate 39% among 6,200;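 active = mean inhibition above about 50% when retested at one dose, limit read from the data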;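 also: plate controls were DMSO wells with completed reaction for no effect and substrate without enzyme for full effect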
* = called active by the depositor; i = inactive; . = no result given. An excerpt weighted towards active compounds, which were near 2.6% of everything screened.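 The calls were made as follows, unless noted: active = mean inhibition above about 50% in the one-dose retest (limit read from the data); inactive = the rest.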

SMILES	SENP1 inh	SENP8 block-1	SENP8 block-2	SENP7 inh	SENP6 block	Platelet DG rel	SENP8 conf	SENP6 confirm	SENP7 conf	Casp3 select	SENP luc ctr
CCOC(=O)c1c(C)c(-c2ccccc2)n(CC(=O)N2CCN(C)CC2)c1C	-0.4	-3.8	-4.4	8.8	-26.5	-1.7	.	.	.	.	.
Fc1cccc(F)c1-n1c(CN2CCCC2)csc1=S	2.8	0.4	28.0	2.6	-4.7	-14.1	.	.	.	.	.
Cc1cc(C(=O)Nn2cnnc2)ccc1[N+](=O)[O-]	1.6	71.8*	16.7	77.8*	81.3*	9.4	68.9*	65.0*	92.4*	92.6*	76.5*
CC(=O)Nc1cccc(NC(=O)c2cccc3cccnc23)c1	-0.9	-0.2	16.6	9.6	12.6	-4.3	.	.	.	.	.
O=C(NCc1ccccc1)c1cc(C2COCCN2C(=O)CCc2ccccc2)on1 (stereo not drawn)	-0.7	.	9.1	.	.	.	.	.	.	.	.
C/C(=N\NC(=O)c1ccc(O)cc1)c1ccc(N2CCOCC2)cc1	0.5	2.5	-259.9	-1.6	-3.2	2.5	.	.	.	.	.
O=C(c1cc(-c2ccc(Br)cc2)on1)N1CCOCC1	0.8	27.2	15.8	34.2	52.5*	-0.1	24.8	45.6	21.4	35.4	2.3
CCCC(=O)Nc1ccc(-c2nc3cc(C)c(C)cc3o2)c(O)c1	-3.7	-2.3	-446.0	8.1	-4.4	-7.8	.	.	.	.	.
CCN(C(=S)Nc1cccnc1)c1cccc2ccccc12	-2.2	51.4*	-376.2	54.0*	86.9*	-5.5	-7.5	-3.6	-1.1	-1.4	-5.2
CCCCNc1ncnc2[nH]ncc12	0.6	.	-98.3	.	.	.	.	.	.	.	.
CSc1nsc(SC)c1-c1ccc(Cl)cc1	1.8	.	24.4	.	.	.	.	.	.	.	.
Cc1ccc2c(Cl)c(C)c(N3CCOCC3)nc2n1	-0.3	.	-177.3	.	.	.	.	.	.	.	.
COc1ccc(C(=O)Nc2ccc(C(=O)Nc3cccc(C)c3)cc2)cc1	-0.4	0.4	5.5	0.3	7.6	1.1	.	.	.	.	.
Nc1c(C(=O)O)cnc2c(-c3ccc(Cl)cc3)cnn12	-2.4	97.6*	-401.2	100.2*	95.4*	23.2	52.3*	100.2*	103.3*	98.2*	96.4*
CN(CCC#N)c1ccc(/C=C(\C#N)c2ccccn2)cc1	-27.4	79.8*	-15.2	0.9	75.9*	32.2	91.1*	91.6*	99.3*	89.1*	92.0*
Cc1cc(N2CCN(C)CC2)nc2ccc(NC(=S)N3CCN(c4ccc(Cl)cc4)CC3)cc12	-31.1	1.6	-386.8	7.7	54.7*	1.9	12.0	6.2	8.7	4.7	3.3
COCC(=O)Nc1nc2ccc(C)cc2s1	0.4	30.0	1.6	57.8*	68.5*	0.1	66.6*	62.1*	88.2*	82.2*	63.7*
COC(=O)c1ccc(N2CCN(C)CC2)c(NC(=O)c2ccc(-c3ccc(Cl)cc3)o2)c1	-1.5	4.4	-96.4	1.9	-2.9	-23.2	.	.	.	.	.
COc1cc(C#Cc2ccc3cc(CCO)oc(=O)c3c2)cc(OC)c1	0.0	79.6*	i	84.5*	84.3*	.	80.6*	83.4*	94.7*	61.4*	65.2*
CCc1ccc(-c2ccc(C(=O)O)cc2)nc1	1.3	49.2	22.0	65.3*	20.0	-2.6	76.1*	74.0*	93.7*	90.7*	75.2*
O=C(Nc1ccc2c(c1)OCCO2)c1ccc(Cl)cc1Cl	0.0	49.3	5.7	66.6*	71.3*	1.5	70.0*	66.1*	86.7*	69.9*	64.8*
Cc1ccc(-c2cc3c(nn2)-c2ccccc2C3=O)cc1	2.5	95.9*	48.9*	99.0*	96.1*	45.1	85.4*	95.4*	99.4*	89.1*	7.5
Nc1ccc(-n2ccnc2)cc1	0.8	-3.0	18.5	0.6	-0.6	-1.7	.	.	.	.	.
CCOc1ccc(OCc2cccc(C(=O)O)c2)cc1	-0.6	96.1*	16.4	100.4*	98.6*	6.0	10.2	100.3*	103.4*	99.3*	97.8*
CCOc1ccc(NC(=O)Nc2cccnc2)cc1	2.3	22.5	17.6	57.9*	60.1*	27.5	22.1	24.0	74.7*	74.0*	46.6
SMILES	SENP1 inh	SENP8 block-1	SENP8 block-2	SENP7 inh	SENP6 block	Platelet DG rel	SENP8 conf	SENP6 confirm	SENP7 conf	Casp3 select	SENP luc ctr
COCCCNC(=S)Nc1ccc(S(=O)(=O)Nc2cc(OC)nc(OC)n2)cc1	1.4	0.4	7.2	-4.5	-5.1	-8.1	.	.	.	.	.
Cc1ccc(C(=O)Nc2cccc(C(=O)O)c2)cc1S(=O)(=O)N1CCOCC1	3.3	56.6*	8.3	-3.6	61.3*	4.9	72.8*	67.9*	89.0*	50.1*	28.4
c1ccc(CCNc2ncnc3c2cnn3-c2ccccc2)cc1	0.9	43.6	7.6	-0.1	57.9*	-5.5	58.2*	51.2*	82.3*	38.8	37.4
COc1ccc(C(=O)/C=C2\Sc3ccccc3N2C)cc1	-127.2	47.6	-377.4	52.9*	4.7	10.7	74.1*	76.6*	92.4*	76.9*	15.7
COc1cc(SC)ccc1C(=O)Nc1ccc(C)cc1	0.7	2.3	7.1	7.1	-13.3	3.5	.	.	.	.	.
Oc1[nH]c2ccccc2c1N=Nc1nc2ccccc2s1	41.0*	55.4*	29.2	89.2*	71.7*	2.0	39.7	31.8	50.7*	35.9	42.9
COc1cccc(-c2nc(-c3ccccc3)no2)c1	-0.6	88.5*	21.9	95.3*	95.5*	8.3	86.7*	93.0*	98.5*	84.8*	82.7*
CSC1=NSC2=NC(=O)/C(=C\c3cccs3)C(=N)N12	-3.5	.	17.1	.	.	7.9	.	.	.	.	.
COC(=O)c1ccccc1NC(=O)c1cc2ccccc2o1	0.1	2.5	-17.8	-4.6	10.4	-16.1	.	.	.	.	.
CCOC(=O)c1ccc(Nc2cnc3ccccc3n2)cc1	-40.9	-13.7	-331.9	56.4*	18.0	-3.6	7.4	20.0	63.0*	11.4	7.7
CCCCNC(=O)C1C(c2ccc(OC)cc2)=Nc2ccccc2N1C(=O)c1ccncc1 (stereo not drawn)	8.4	.	-26.0	.	.	.	.	.	.	.	.

Source: PubChem BioAssay
